# Results reported in ChEMBL document CHEMBL4825713, “Promising Non-cytotoxic Monosubstituted Chalcones to Target Monoamine Oxidase-B” (ACS Med Chem Lett, 2021).
# Legend:
# [1] = target: T1, Amine oxidase [flavin-containing] B (Homo sapiens, UniProt P27338); assay: Reversible inhibition of recombinant human MAO-B using kynuramine as substrate at 4 times Ki incubated for 20 mins
# T1 sequence (P27338 whole entry): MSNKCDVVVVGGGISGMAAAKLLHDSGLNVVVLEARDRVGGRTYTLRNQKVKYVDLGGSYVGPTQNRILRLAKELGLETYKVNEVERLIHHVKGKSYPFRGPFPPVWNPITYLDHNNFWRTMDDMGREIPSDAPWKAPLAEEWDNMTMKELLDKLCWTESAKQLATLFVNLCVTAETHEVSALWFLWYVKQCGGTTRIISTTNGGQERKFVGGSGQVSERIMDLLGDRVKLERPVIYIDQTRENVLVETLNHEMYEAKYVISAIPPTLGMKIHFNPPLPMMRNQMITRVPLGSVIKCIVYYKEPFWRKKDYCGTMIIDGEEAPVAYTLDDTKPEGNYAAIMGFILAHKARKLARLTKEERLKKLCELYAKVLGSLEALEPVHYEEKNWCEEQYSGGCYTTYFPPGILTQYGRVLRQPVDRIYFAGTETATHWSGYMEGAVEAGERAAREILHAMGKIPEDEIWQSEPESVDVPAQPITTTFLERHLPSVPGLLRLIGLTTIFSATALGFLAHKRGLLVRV
# [2] = target: T1, Amine oxidase [flavin-containing] B; assay: Competitive inhibition of recombinant human MAO-B expressed in baculovirus infected BTI cells using varying concentration of kynuramine as substrate at 5 to 40 nM by Lineweaver-burk plot analysis; details: dose 5-40 nM
# In short: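 Initial velocities of human recombinant MAO-B measured at varied kynuramine concentrations, without inhibitor and with inhibitor at 5–40 nM. Data plotted as Lineweaver–Burk double reciprocals (1/v0 vs 1/[S]). Inhibition mode assigned from which intercept changes, x-intercept (−1/Km) versus y-intercept (1/Vmax). Mean ± SD of three independent experiments.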
SMILES,inhibition (INH) [1],inhibition (INH) [2]
O=C(/C=C/c1ccccc1[N+](=O)[O-])c1ccccc1,Active,–
O=C(/C=C/c1ccccc1)c1cccc(C(F)(F)F)c1,Active,Active
O=C(/C=C/c1ccccc1)c1ccc(C(F)(F)F)cc1,Active,–
